UPR CHOP act – activators of apoptotic arm of unfolded protein response (CHOP); activation, % at 10 µM; CHO-CHOP luciferase reporter, UPR activation, luminescence; percent of tunicamycin response over DMSO baseline; hit rate 0.34% among 330,000; AID 449763;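 active = at 10 µM dose, activation of 40% or more, normalized to positive control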;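 also: 100% = tunicamycin at 10 µg/mL and 0% = DMSO alone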
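Assay system: CHO-CHOP cells, stable luciferase reporter of PERK-eIF2a-CHOP signalling / Buffer or medium: F12 plus 10% serum / Compound dosing: one dose, 10 µM in 0.5% DMSO / Times: 6 h compound treatment, 37 °C / Technique: luciferase luminescence / Read-out: % reporter activation, DMSO baseline versus tunicamycin full activation / Benchmarks: tunicamycin and DMSO controls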
Dynein transport – dynein cargo transport inhibition | 3617.4 mouse cells, GR-EGFP nuclear translocation imaging; test concentration mostly 20 µM; stimulated with dexamethasone, 1 µM; hits give low values | z-score, hits read low | hit rate 0.47% among 220,000 | AID 1381;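 active = plate z-score of nuclear minus cytoplasmic receptor signal below a set negative limit, without overly bright fluorescence or cell loss, cut at about -3.5 in these data, passing the limit was not always enough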;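 also: z-score of nuclear minus cytoplasmic ring GR-EGFP intensity difference per well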
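Buffer or medium: tet-free medium with charcoal-stripped serum / Also added: dexamethasone agonist, 1.0 µM final, for 30 min / Timing: induction 48 h, compound 1 h, agonist 30 min / Measured by: high-content fluorescence imaging after fixation / Read-out: nuclear-to-cytoplasmic GR-EGFP distribution per well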
pCIP destab – compounds decreasing mouse p/CIP protein stability. F442A p/CIP-EGFP cells, EGFP fluorescence, 16 h. decrease of EGFP signal, % at 10 µM. hit rate 0.01% among 290,000. AID 1984;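 active = EGFP signal decrease of at least 30% at 10 µM or well 3 SD below plate mean, unless failing retest; inactive = the rest, including hits failing retest or dose response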
Target sequence (Q05BA5 1-1403): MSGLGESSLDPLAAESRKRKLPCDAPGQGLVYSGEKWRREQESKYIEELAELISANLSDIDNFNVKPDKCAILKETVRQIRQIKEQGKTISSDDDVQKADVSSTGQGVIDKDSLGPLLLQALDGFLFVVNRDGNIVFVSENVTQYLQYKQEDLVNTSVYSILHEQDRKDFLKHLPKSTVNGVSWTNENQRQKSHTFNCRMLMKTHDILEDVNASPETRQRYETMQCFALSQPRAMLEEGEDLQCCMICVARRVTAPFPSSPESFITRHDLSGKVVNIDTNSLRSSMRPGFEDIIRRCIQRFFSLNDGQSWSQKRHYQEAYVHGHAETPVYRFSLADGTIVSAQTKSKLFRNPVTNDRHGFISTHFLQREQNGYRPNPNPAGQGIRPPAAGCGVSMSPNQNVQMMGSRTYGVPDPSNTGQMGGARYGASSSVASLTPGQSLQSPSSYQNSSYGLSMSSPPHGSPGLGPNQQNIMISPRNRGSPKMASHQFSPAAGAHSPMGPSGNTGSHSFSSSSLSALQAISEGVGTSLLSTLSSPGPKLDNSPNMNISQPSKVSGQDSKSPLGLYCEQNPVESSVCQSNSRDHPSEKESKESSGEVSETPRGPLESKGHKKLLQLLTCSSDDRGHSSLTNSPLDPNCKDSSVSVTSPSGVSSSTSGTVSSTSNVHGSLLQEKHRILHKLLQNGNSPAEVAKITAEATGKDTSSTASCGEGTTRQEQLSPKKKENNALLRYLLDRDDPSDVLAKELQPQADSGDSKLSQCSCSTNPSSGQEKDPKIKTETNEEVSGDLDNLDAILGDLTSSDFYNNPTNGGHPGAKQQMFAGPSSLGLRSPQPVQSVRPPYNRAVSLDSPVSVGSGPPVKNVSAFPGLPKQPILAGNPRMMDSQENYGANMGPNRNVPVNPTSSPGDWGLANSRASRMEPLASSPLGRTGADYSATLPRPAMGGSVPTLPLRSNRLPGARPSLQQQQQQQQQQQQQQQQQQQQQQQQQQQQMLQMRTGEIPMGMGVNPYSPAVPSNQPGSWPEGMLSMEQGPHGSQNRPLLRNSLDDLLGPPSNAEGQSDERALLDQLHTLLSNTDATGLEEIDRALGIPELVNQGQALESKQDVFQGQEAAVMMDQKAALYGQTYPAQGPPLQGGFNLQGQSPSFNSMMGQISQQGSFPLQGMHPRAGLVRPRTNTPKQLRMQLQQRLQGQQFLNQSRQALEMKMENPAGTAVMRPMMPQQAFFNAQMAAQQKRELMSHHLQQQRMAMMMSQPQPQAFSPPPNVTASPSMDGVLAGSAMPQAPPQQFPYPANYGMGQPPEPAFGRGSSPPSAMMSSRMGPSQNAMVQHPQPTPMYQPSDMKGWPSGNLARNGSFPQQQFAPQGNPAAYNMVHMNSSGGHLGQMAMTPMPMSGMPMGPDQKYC
CHOP inhibitor – blocks CHOP induction under ER stress; inhibition, % at 10 µM; CHO-K1 CHOP-promoter luciferase, tunicamycin-induced, 15-18 h; hit rate 3.8% among 220,000; AID 2732;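 active = compounds that reduced the stress-induced luciferase reporter signal by more than about 70% of percent inhibition, limit read from the data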;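 also: 0% = tunicamycin plus vehicle and 100% = wells without tunicamycin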
XBP1 UPR activ – activators of adaptive arm of unfolded protein response (XBP1); CHO-XBP1 luciferase reporter, IRE1-XBP1 UPR activation, luminescence; percent of tunicamycin response, DMSO as zero; activation, % at 20 µM; hit rate 0.33% among 330,000;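 active = versus positive control, 20 µM dose yields 30% or more activation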;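 also: 100% = tunicamycin at 10 µg/mL and 0% = DMSO only wells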
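Test system: CHO-XBP1 luciferase reporter cells | Buffer or medium: Serum-containing F12 medium, 10% FBS | Schedule: 6 h compound exposure at 37 °C, 5% CO2 | Detection: Steady-Glo luciferase glow luminescence, 10 min after reagent addition | Read-out basis: Activation, % of tunicamycin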
B2AR ag – activates human beta-2 adrenergic receptor causing internalization. Am2.2-beta2AR cells, FAP receptor internalization, flow cytometry. response, % (concentration not given with the values). hit rate 0.43% among 340,000;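 active = response above a set limit, near 3 SD of response in nonfluorescent compounds, cut at about 42% in these data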
* = called active by the depositor; / = no result given. Many of the other results were omitted from the sample, so hits are more common in it than they were.

SMILES	UPR CHOP act	Dynein transport	pCIP destab	CHOP inhibitor	XBP1 UPR activ	B2AR ag
N#Cc1c(N2CCN(C(=O)c3ccccc3)CC2)nc(-c2ccccc2)c2c1CCCC2	1.9	-0.811	-1.6	71.8*	-3.2	6.7
CC(C)c1cc(C(=O)Nc2cc(Br)ccc2O)no1	2.5	-0.455	-11.0	78.1*	3.1	2.0
COc1ccc(OC)c(CCNC(=O)Cn2nc(C)c3c(C)n(-c4ccc(C)cc4)nc3c2=O)c1	1.8	/	-10.9	/	-3.9	-2.4
CC(C)(C)c1ccc(NC(=O)COC(=O)C2(C)CC2(Cl)Cl)cc1 (stereo unspecified)	6.3	-0.276	-1.2	70.2*	5.2	6.4
O=C(c1ccc(S(=O)(=O)Cc2ccccc2Cl)c([N+](=O)[O-])c1)N1CCN(c2ccccn2)CC1	2.0	-0.999	14.6	-14.8	-2.6	3.6
Cc1ccc(Nc2nc(Nc3ccc(C)cc3)nc(SC3=NCCS3)n2)cc1	4.8	-0.994	7.3	90.4*	2.7	-4.8
COc1cc2c(cc1NC(=O)c1cc(-c3cccnc3)nc3ccc(C)cc13)oc1ccccc12	-1.1	-0.596	4.8	86.3*	0.1	-0.3
Cc1ccc(NC(=O)CCOc2ccccc2C)cc1F	-0.5	0.344	-11.9	71.1*	-1.5	-20.8
COc1ccc(-c2nc(C#N)c(N3CCC(C)CC3)o2)cc1	-1.5	/	-9.1	/	-3.2	-6.4
CC1(C)OC(=O)C(=CNC(=O)c2c(F)cccc2F)C(=O)O1	-2.6	1.16	-4.0	72.5*	-2.8	3.7
O=C(Cn1nnc(-c2ccccc2)n1)OCc1ccccc1	-2.0	-0.916	-0.3	76.1*	0.2	10.3
COc1ccc(/C=C(\C#N)C(=O)OCC(=O)Nc2c(C)cccc2C)cc1	1.3	0.476	-16.8	75.4*	0.6	1.0
O=C(NCCN1CCOCC1)c1ccc(/C=C2\Sc3ccccc3N(Cc3ccccc3F)C2=O)cc1	1.0	/	5.7	/	7.4	19.9
O=C(NN1c2ccccc2CCc2ccccc21)c1ccccc1Br	3.2	0.267	-0.9	76.3*	0.3	4.6
Cc1ccc(NC(=O)c2ccccc2)cc1	3.3	0.268	-5.5	-47.9	3.4	-2.6
Cc1cc(C(N)=O)c2ccccc2n1	-2.2	-0.0395	-5.0	4.8	-0.4	3.4
CN1CCc2c(n(CC(O)CN3CCN(CCO)CC3)c3ccccc23)C1=O (stereo unspecified)	-3.4	-0.471	-10.5	40.2	-0.1	-5.7
Nc1ncnc2c1nc(Sc1ccc(Cl)cc1)n2C1OC2COP(=O)(O)O[C@@H]2[C@@H]1O (stereo partly specified)	/	/	/	-15.9	/	/
Cc1c(CCC(=O)NCCCn2ccnc2)c(=O)oc2c(C)c3occ(C(C)(C)C)c3cc12	4.9	/	12.3	/	-0.3	3.1
Cc1ccc(C)c(NC(=O)Cn2nc(-c3ccccc3)nc2-c2ccccc2)c1	-2.4	0.31	-7.3	86.8*	-0.4	-3.8
CCOC(=O)c1c(N)sc(C(O)(C(F)(F)F)C(F)(F)F)c1-c1ccc(F)cc1	-3.1	2.46	2.6	78.0*	2.1	1.5
COc1ccc(C2/C(=C(\O)c3ccc4c(c3)CC(C)O4)C(=O)C(=O)N2Cc2cccnc2)c(OC)c1 (stereo unspecified)	-0.4	/	-6.2	/	-2.7	-0.9
CC(C)(C)c1ccc(-c2cc(N)n[nH]2)cc1	-7.3	-0.971	-3.9	90.7*	-5.0	4.4
OCCN(Cc1ccccc1)Cc1ccc(C(F)(F)F)cc1	-0.4	-0.469	-1.2	91.4*	0.3	-5.7
Cc1ccc(SCC(=O)NC(=O)NCCC(C)C)c(C)c1	-0.9	0.272	-11.9	80.7*	-0.6	-0.4
SMILES	UPR CHOP act	Dynein transport	pCIP destab	CHOP inhibitor	XBP1 UPR activ	B2AR ag
Cc1ccc(C)c(-n2nnnc2SCC(=O)c2ccc3c(c2)NC(=O)CO3)c1	-1.2	-0.228	-29.7	81.2*	-0.9	-4.6
CCCC(=O)Nc1cc(-c2nnc(OC)c3ccccc23)ccc1N1CCCCC1	-0.7	0.178	-4.8	71.5*	0.6	/
O=C1/C(=C/c2cccs2)N=C(c2cccs2)N1Nc1ccccc1	0.4	-0.424	-5.4	93.9*	0.3	9.2
CCOc1ccc(NC(=O)CN(C)C(=O)C2CCN(C(=O)c3ccc(Cl)cc3)CC2)cc1OCC	2.0	/	/	/	-1.4	2.1
O=c1c2cc(Cl)ccc2[nH]c(=S)n1Cc1cccs1	1.2	0.263	-5.4	97.4*	0.6	-25.1
O=C(CSCc1ccc(Cl)cc1)Nc1ccc(Br)cc1C(=O)O	-0.3	/	-8.9	/	1.2	-1.0
N#CC1=C(N)Oc2n[nH]c(-c3cccs3)c2C1C1C=CCCC1 (stereo unspecified)	-1.2	1.33	10.9	95.6*	-2.6	7.3
O=S(=O)(NCC(c1cccnc1)N1CCN(c2ccc(F)cc2)CC1)c1ccc(F)cc1 (stereo unspecified)	1.1	0.124	-12.0	93.8*	0.2	12.6
O=C(NC(=S)Nc1cc(C(F)(F)F)ccc1Cl)c1ccccc1	0.2	-0.753	-3.9	88.8*	-0.9	1.3
CCOC(=O)Cc1ccc(NC(=O)c2ccc(C(C)(C)C)cc2)cc1	-0.9	-0.669	6.3	85.5*	-3.3	13.8
Fc1ccc(Cn2c(-c3cscn3)nc3ccccc32)c(Cl)c1	-0.8	0.667	-16.8	93.8*	0.1	9.1
COc1ccccc1OCC(=O)N1CCCCCCC1	5.9	/	-10.0	/	-2.5	-2.3
COc1ccc(NC(=O)c2cc3ccccc3o/c2=N\NS(=O)(=O)c2ccc(C)cc2)cc1	6.9	/	-2.8	/	-0.7	-26.1
CCCCCSc1nc2c(cnn2-c2ccc(F)cc2)c(=O)[nH]1	2.5	/	-4.4	/	0.6	-2.8
CC(C)(CNC(=O)c1ccccc1NS(C)(=O)=O)N1CCCCC1	1.9	/	3.0	/	-3.0	-5.8
CCOCCn1c(CN(Cc2ccccc2)Cc2ccccc2)nc2c1c(=O)n(C)c(=O)n2C	1.7	-0.17	-4.4	80.2*	2.0	10.8
N#C/C(=C\c1ccc(N2CCOCC2)c([N+](=O)[O-])c1)c1nc2ccccc2[nH]1	2.4	-0.684	-4.5	53.5	5.6	1.0
N#Cc1c(NCCCO)nc(-c2ccccc2)c2c1CCCC2	-1.0	0.959	-24.1	77.7*	1.8	-5.3
COc1cc(/C=N/NC(N)=O)cc(Br)c1OCc1ccc(C)cc1	0.7	-0.0696	-8.6	82.5*	0.2	-1.5
O=C(N/N=C/c1ccccc1)c1n[nH]c2c1CCCC2	-1.1	-0.578	-22.3	27.8	-5.7	-8.4
OC(CSc1c(Cl)cccc1Cl)CN1CCN(c2ccc(F)cc2)CC1 (stereo unspecified)	-2.1	-0.187	-5.0	88.2*	-2.0	6.2
